Where two headings read alike, the source gives them in different places.
What was measured:
recombinant PLD2 [1] = biological target: T1, recombinant PLD2 (Homo sapiens, UniProt O14939); test: Enzyme inhibition kinetics with purified recombinant PLD2; type: biochemical; settings: 300 nM inhibitor; for Effect on Km / Effect on Vmax / Type of inhibition (Lineweaver Burk plot): increasing PC
How it was run: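 Purified full-length PLD2 was expressed in Sf21 insect cells with a baculovirus system and enriched on TALON matrix. Two assay formats were used. In one, increasing enzyme amounts, untreated or with 300 nM inhibitor, were run with fixed PC at 3.5 mM. In the other, fixed enzyme, ± 300 nM inhibitor, was run with increasing PC. [3H]-phosphatidylbutanol co-migrating with PBut standards was measured by scintillation counting. Data were plotted as Michaelis-Menten and Lineweaver-Burk plots.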

PLD = settings: cited from earlier work
PLD1 [2] = biological target: T2, PLD1 (Homo sapiens, UniProt Q13393); test: Phospholipase; type: biochemical
T2 sequence (Q13393 1-1074): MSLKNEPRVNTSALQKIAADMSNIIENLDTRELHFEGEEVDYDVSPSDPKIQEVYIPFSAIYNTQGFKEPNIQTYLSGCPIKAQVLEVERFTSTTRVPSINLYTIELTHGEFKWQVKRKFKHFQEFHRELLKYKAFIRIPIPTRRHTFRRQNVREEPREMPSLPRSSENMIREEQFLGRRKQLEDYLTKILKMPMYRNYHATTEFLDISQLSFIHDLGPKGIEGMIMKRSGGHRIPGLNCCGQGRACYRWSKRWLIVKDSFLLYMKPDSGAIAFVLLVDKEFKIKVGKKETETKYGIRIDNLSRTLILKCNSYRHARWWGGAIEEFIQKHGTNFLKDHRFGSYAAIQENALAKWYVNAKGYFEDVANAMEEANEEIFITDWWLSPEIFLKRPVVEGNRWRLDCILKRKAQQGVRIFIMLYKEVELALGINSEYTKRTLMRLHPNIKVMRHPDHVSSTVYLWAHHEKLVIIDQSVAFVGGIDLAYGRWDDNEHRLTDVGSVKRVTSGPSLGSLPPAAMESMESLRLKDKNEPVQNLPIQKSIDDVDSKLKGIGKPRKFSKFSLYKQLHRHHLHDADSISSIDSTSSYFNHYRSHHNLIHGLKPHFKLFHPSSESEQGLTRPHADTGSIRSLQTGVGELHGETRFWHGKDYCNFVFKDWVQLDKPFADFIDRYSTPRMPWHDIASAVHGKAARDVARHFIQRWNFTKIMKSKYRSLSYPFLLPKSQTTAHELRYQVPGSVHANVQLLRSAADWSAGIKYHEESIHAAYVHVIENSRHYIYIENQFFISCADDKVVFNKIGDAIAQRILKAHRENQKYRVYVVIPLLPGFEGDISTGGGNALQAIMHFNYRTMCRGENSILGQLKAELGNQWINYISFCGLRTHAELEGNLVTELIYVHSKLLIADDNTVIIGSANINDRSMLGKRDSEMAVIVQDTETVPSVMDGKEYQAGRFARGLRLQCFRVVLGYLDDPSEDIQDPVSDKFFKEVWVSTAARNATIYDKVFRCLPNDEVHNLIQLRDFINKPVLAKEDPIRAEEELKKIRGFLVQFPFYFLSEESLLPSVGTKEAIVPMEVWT

PLD1 [3] = biological target: T2, PLD1; settings: inhibiting PLD1 in the tumor microenvironment ref Chen, Hongu et al. 2012; cited from earlier work
recombinant PLD2 [4] = biological target: T1, recombinant PLD2; test: Lipase assay of recombinant PLD2 with increasing concentrations of PIP2; type: biochemical; settings: 300 nM inhibitor, fixed PC8
How it was run: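 Baculovirus-expressed, TALON-enriched full-length PLD2 was left untreated or treated with 300 nM inhibitor. It was then run in the lipase assay with increasing PIP2 concentrations and a fixed concentration of PC8 substrate. Activity was read as radiolabelled phosphatidylbutanol, co-migrating with PBut standards, by scintillation counting.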

PLD2 mutants [5] = test: Lipase activity of PLD2 mutants overexpressed in COS7 cells; type: biochemical
How it was run: (§1)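 COS-7 cells in DMEM/10% FBS were transfected at 60% confluence with 1–6 μg plasmid (PLD2 mutants) using Lipofectamine/Plus, with 3 h exposure and 48 h expression. Lysates were treated with 300 nM test compound for 25 min. The lipase assay ran 20 min at 30 °C with shaking and was stopped with ice-cold chloroform/methanol (1:2). Lipids were separated by TLC, and [3H]-phosphatidylbutanol was quantified by scintillation counting.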

PLD2 mutants [6] = biological target: PLD2 mutants (Homo sapiens, UniProt O14939, S757A); test: as above; type: biochemical; settings: 300 nM
How it was run: as §1

[7] = in vivo ref Monovich, Mugrage et al. 2007; cited from earlier work
[8] = test system: breast cancer cells (MDA-MB-231); test: Cell invasion assay; type: cell-based; settings: 300 nM, 700 nM; not in cells overexpressing resistant PLD2 mutants
How it was run: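 PLD2 mutant constructs were overexpressed by transfection. After transfection, cells were harvested and treated with the test compound at 300 or 700 nM for 20 min. Invasion was then run in Matrigel inserts.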

PLD2 = settings: xenograft mice models ref Henkels, Boivin et al. 2013; cited from earlier work
[9] = ref Lewis JA et al, Bioorg Med Chem Lett, 2009

T1 sequence (O14939 whole entry, species assumed): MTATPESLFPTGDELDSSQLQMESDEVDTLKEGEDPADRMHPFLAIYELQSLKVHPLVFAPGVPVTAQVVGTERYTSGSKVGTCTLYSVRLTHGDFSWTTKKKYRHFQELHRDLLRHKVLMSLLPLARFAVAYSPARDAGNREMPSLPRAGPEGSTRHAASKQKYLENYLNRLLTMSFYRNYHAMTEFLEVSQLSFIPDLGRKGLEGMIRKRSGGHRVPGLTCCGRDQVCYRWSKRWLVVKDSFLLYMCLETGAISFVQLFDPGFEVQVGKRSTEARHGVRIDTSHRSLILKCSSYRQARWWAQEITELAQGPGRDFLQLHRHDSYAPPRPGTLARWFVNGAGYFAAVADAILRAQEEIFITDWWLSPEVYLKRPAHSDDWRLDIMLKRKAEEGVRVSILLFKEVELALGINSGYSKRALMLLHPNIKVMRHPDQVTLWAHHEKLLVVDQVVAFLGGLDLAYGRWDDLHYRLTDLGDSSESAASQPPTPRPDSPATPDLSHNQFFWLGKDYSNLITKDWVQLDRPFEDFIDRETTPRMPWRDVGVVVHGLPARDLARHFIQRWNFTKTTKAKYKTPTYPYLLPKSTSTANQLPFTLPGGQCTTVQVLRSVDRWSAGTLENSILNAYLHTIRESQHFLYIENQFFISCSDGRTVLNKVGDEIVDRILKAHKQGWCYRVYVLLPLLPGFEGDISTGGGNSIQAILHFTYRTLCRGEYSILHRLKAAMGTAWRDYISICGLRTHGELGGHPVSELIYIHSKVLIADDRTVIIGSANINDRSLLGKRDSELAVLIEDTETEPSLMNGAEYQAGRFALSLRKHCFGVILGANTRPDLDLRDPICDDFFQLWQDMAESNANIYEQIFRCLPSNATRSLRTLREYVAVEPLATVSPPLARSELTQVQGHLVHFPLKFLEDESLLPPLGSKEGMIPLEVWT
PLD2 mutants (Homo sapiens, UniProt O14939, S757A), sequence (O14939 whole entry S757A): as the sequence (O14939 whole entry, species assumed) above, with S757A counted along it

Q: For `O=C(NCCN1CCC(n2c(=O)[nH]c3ccccc32)CC1)c1cc2cc(F)ccc2[nH]1` [FIPI, N-[2-[4-(2,3-dihydro-2-oxo-1H-benzimidazol-1-yl)-1-piperidinyl]ethyl]-5-fluoro-1H-indole-2-carboxamide], which “Competition by increasing enzyme or substrate” value (recombinant PLD2 [1]) is on record?
A: not totally competed off

Q: What about the “Effect on Km” value (recombinant PLD2 [1]) of the same compound?
A: increase the Km

Q: What about the “Effect on Vmax” value (recombinant PLD2 [1]) of the same compound?
A: decreasing the Vmax

Q: And the “Type of inhibition (Lineweaver Burk plot)” value (recombinant PLD2 [1])?
A: mixed-type inhibition

Q: What about the Isoform specificity (PLD; ref Su W et al, Mol Pharmacol, 2009) of the same compound?
A: Dual (PLD1 and PLD2) inhibitor

Q: What about the IC50 (PLD1 [2]) of the same compound?
A: 30 nM

Q: What about the Metastasis and angiogenesis (PLD1 [3]) of the same compound?
A: dampens metastasis and angiogenesis

Q: And the “PLD2 inhibition with increasing concentrations of PIP2” value (recombinant PLD2 [4])?
A: FIPI inhibited the enzyme

Q: What about the “Inhibition of lipase activity of the battery of PLD2 mutants” value (PLD2 mutants [5]; 300 nM) of the same compound?
A: inhibited most of the mutants

Q: And the “Inhibition of PLD2-S757A lipase activity” value (PLD2 mutants [6])?
A: resistant

Q: What about the bioavailability [7] of the same compound?
A: 18%

Q: What about the half-life in vivo [7] of the same compound?
A: 5.5 h

Q: With `CC(CN1CCC(n2c(=O)[nH]c3cc(Cl)ccc32)CC1)NC(=O)c1ccc2ccccc2c1` (stereo not shown) [NBOD, N-[2-[4-(5-chloro-2,3-dihydro-2-oxo-1H-benzimidazol-1-yl)-1-piperidinyl]-1-methylethyl]-2-naphthalenecarboxamide] as the compound, how does the Isoform specificity (PLD; [9]) read?
A: PLD1 inhibitor

Q: For `O=C(NCCN1CCC2(CC1)C(=O)NCN2c1cccc(F)c1)c1ccc2ccccc2c1` [NFOT, N-[2-[1-(3-Fluorophenyl)-4-oxo-1,3,-8-triazaspiro[4,5]dec-8-yl]ethyl]-2-naphthalenecarboxamide], which “Effect on Km” value (recombinant PLD2 [1]) is on record?
A: increase the Km

Q: What about the “Effect on Vmax” value (recombinant PLD2 [1]) of the same compound?
A: decreasing the Vmax

Q: What about the “Type of inhibition (Lineweaver Burk plot)” value (recombinant PLD2 [1]) of the same compound?
A: mixed-type inhibition

Q: What about the Isoform specificity (PLD; ref Lavieri RR et al, J Med Chem, 2010) of the same compound?
A: PLD2 inhibitor

Q: What about the “PLD2 inhibition with increasing concentrations of PIP2” value (recombinant PLD2 [4]) of the same compound?
A: enzyme activity was regained back

Q: And the “Inhibition of PLD2-H158Q, Y165F, L173A, R210/212A, F244N/L245/L246A, S648A and S757A lipase activity” value (PLD2 mutants [5]; 300 nM)?
A: demonstrated resistance

Q: What about the “Inhibition of PLD2-R210A/R212A, F244N/L245/L246A, S648A and S757A lipase activity” value (PLD2 mutants [5]; range of inhibitor concentrations, Figure 5) of the same compound?
A: partially resistant to inhibition

Q: And the “Cell invasion of cancer cells” value [8]?
A: prevents cell invasion

Q: Which Isoform specificity (PLD; [9]) does the source give for `O=C(NCCN1CCC2(CC1)C(=O)NCN2c1ccccc1)c1ccc2ccccc2c1` [NOPT, N-[2-(4-oxo-1-phenyl-1,3,8-triazaspiro[4,5]dec-8-yl)ethyl]-2-naphthalenecarboxamide] here?
A: PLD2 inhibitor

Q: What about the “Tumor metastasis and cell invasion” value (PLD2) of the same compound?
A: inhibited tumor metastasis and cell invasion

Q: Which Isoform specificity (PLD; [9]) does the source give for `C[C@@H](CN1CCC(n2c(=O)[nH]c3cc(Br)ccc32)CC1)NC(=O)[C@@H]1C[C@H]1c1ccccc1` [RBPC, (1R,2R)-N-([S]-1-{4-[5-bromo-2-oxo-2,3-dihydro-1H-benzo(d)imidazol-1-yl]piperidin-1-yl}propan-2-yl)-2-phenylcyclopropanecarboxamide] here?
A: PLD1 inhibitor

Q: What about the “Inhibition of PLD activity in PLD1 overexpressed samples” value (PLD1 [2]; Figure 1) of the same compound?
A: did not efficiently inhibit PLD activity

Source: paper PMC4312721 (Biochimica et biophysica acta, 2014)
